Counter-ions that a name gives are not always drawn. Values belong to the compound of their own block, whether it stands above or below them. Calls of active or inactive are those of the source. The calls are words filed in the database; no cut-off is given here.
What was measured:
[1] = system: HeLa; assay: Effect on total JNK1 level in human HeLa cells preincubated for 30 mins prior to EGF stimulation by Western blotting; type: functional, cell-based
In short: (§1)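 Cells preincubated 30 min with vehicle, AG1478 or compound, then treated with EGF for 10 min. Lysed on ice 15 min in Tris-HCl pH 7.5/NaCl/NP-40/EDTA buffer with protease inhibitors, cleared at 14000g for 30 min at 4 °C. Equal extract amounts run on SDS-PAGE and blotted to PVDF. Probed for phospho-EGFR, phospho-ERK and phospho-JNK, then reprobed for total ERK and JNK.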

[2] = target: beta-catenin (Homo sapiens); assay: Inhibition of beta-catenin activation in human SW480 cells by luciferase reporter gene assay
[3] = target: T1, Epidermal growth factor receptor (Homo sapiens, UniProt P00533); assay: Inhibition of EGFR-induced AP1 activation in human HeLa cells preincubated for 1 hr prior to EGF stimulation by luciferase reporter gene assay; type: cell-based
T1 sequence (P00533 whole entry): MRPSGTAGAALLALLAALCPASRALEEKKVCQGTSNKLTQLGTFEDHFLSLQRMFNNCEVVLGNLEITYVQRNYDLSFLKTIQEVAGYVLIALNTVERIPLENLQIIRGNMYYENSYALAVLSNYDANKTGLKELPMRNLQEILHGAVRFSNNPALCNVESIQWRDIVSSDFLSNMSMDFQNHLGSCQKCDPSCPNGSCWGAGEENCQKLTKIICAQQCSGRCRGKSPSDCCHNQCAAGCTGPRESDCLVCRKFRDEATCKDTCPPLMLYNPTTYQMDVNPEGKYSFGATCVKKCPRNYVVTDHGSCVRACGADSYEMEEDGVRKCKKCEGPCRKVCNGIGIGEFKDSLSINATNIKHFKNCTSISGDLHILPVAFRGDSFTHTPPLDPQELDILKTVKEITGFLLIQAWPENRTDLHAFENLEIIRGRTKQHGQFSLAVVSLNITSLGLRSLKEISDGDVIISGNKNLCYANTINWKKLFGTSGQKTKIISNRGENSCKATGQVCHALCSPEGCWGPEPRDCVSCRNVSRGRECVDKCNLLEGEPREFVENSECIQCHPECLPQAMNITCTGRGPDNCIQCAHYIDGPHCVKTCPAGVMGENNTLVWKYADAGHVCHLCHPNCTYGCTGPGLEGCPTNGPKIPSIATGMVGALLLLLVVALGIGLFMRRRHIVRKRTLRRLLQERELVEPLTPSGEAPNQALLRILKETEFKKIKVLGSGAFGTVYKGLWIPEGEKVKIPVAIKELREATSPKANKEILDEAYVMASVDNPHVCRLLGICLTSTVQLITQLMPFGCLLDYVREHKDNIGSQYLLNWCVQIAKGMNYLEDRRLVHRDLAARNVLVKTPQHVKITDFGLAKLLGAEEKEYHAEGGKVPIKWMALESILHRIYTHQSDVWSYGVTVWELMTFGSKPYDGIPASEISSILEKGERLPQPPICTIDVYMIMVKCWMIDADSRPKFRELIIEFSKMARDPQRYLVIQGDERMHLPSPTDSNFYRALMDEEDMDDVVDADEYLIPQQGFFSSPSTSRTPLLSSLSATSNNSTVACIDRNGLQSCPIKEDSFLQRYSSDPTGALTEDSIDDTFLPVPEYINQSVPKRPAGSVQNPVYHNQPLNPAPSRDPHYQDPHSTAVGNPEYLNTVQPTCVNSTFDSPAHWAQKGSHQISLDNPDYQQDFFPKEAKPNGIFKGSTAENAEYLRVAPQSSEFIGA

[4] = system: HeLa; assay: Effect on total ERK2 level in human HeLa cells preincubated for 30 mins prior to EGF stimulation by Western blotting; type: functional, cell-based; in short: as §1
[5] = target: T1, Epidermal growth factor receptor; assay: Inhibition of EGFR autophosphorylation in human HeLa cells preincubated for 30 mins prior to EGF stimulation by Western blotting; type: cell-based; in short: as §1
[6] = system: A549; assay: Antitumor activity against human A549 cells after 72 hrs by SRB assay; type: functional; details: A549, 72 h; for CC50: read-out: LC50 (the source's name)
In short: (§2)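 Cells kept in RPMI with 10% fetal calf serum, 2 mM L-glutamine, penicillin/streptomycin, 37 °C, 5% CO2. Triplicate cultures exposed 72 h to 10 concentrations from 10 to 0.0026 μg/mL. Fixed in 1% glutaraldehyde, stained with 0.4% SRB for 30 min, dye extracted in 10 mM Trizma base, absorbance at 490 nm. Doxorubicin positive control. GI50, TGI and LC50 interpolated from nonlinear-regression dose-response curves (mean ± SD).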

[7] = target: HIF-1alpha (Homo sapiens); assay: Inhibition of HIF1alpha activation in human HeLa cells stimulated with deferoxamine by luciferase reporter gene assay
[8] = target: T1, Epidermal growth factor receptor; assay: Inhibition of EGFR-induced ERK phosphorylation in human HeLa cells preincubated for 4 hrs prior to EGF stimulation by Western blotting; type: cell-based
In short: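 Cells preincubated 4 h with vehicle, AG1478 or compound before a 10 min EGF treatment. Lysates cleared at 14000g for 30 min at 4 °C, resolved by SDS-PAGE and blotted to PVDF. Probed for phospho-ERK and reprobed for total ERK.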

[9] = system: MDA-MB-231; assay: Antitumor activity against human MDA-MB-231 cells after 72 hrs by SRB assay; type: functional; details: MDA-MB-231, 72 h; in short: as §2
[10] = system: HT-29; assay: Antitumor activity against human HT-29 cells after 72 hrs by SRB assay; type: functional; details: HT-29, 72 h; in short: as §2
[11] = target: T1, Epidermal growth factor receptor; assay: Inhibition of EGFR-induced ERK phosphorylation in human HeLa cells preincubated for 30 mins prior to EGF stimulation by Western blotting; type: cell-based; in short: as §1
[12] = target: T1, Epidermal growth factor receptor; assay: Inhibition of EGFR-induced JNK1 phosphorylation in human HeLa cells preincubated for 30 mins prior to EGF stimulation by Western blotting; type: cell-based; in short: as §1

SMILES: C/C=C(\C)[C@H](O)[C@H](C)/C=C(C)/C=C/CC(C)/C=C/c1oc(OC)c(C)c(=O)c1C (some centres not stated)
- Activity [1]: inactive
- IC50 [2]: 660 nM
- IC50 [3]: < 7 nM
- Activity [4]: inactive
- inhibition [5]: inactive
- GI50 [6]: 5000 nM
- TGI [6]: 13500 nM
- CC50 [6]: > 22000 nM
- IC50 [7]: 470 nM
- inhibition [8]: Active
- GI50 [9]: 10500 nM
- LC50 (concentration killing 50% of cells) [9]: > 22000 nM
- TGI [9]: > 22000 nM
- GI50 [10]: 10800 nM
- LC50 [10]: 11500 nM
- TGI [10]: 10800 nM
- inhibition [11]: Active

- inhibition [5]: Active
SMILES: COc1cc2ncnc(Nc3cccc(Cl)c3)c2cc1OC

SMILES: C/C=C(\C)C(O[C@@H]1O[C@H](CO)[C@@H](O)[C@H](O)[C@H]1O)C(C)/C=C(C)/C=C/CC(C)/C=C/c1oc(OC)c(CC)c(=O)c1C (some centres not stated)
- GI50 [6]: 280 nM
- TGI [6]: 520 nM
- CC50 [6]: 1080 nM
- GI50 [9]: 240 nM
- LC50 (concentration killing 50% of cells) [9]: 820 nM
- TGI [9]: 430 nM
- GI50 [10]: 380 nM
- LC50 [10]: 4680 nM
- TGI [10]: 1230 nM

SMILES: C/C=C(\C)C(O[C@@H]1O[C@H](CO)[C@@H](O)[C@H](O)[C@H]1O)C(C)/C=C(C)/C=C/CC(C)/C=C/c1oc(OC)c(C)c(=O)c1C (some centres not stated)
- Activity [1]: inactive
- IC50 [2]: 170 nM
- IC50 [3]: 160 nM
- Activity [4]: inactive
- inhibition [5]: inactive
- GI50 [6]: 530 nM
- TGI [6]: 760 nM
- CC50 [6]: 1160 nM
- IC50 [7]: 60 nM
- GI50 [9]: 500 nM
- LC50 (concentration killing 50% of cells) [9]: 1010 nM
- TGI [9]: 690 nM
- LC50 [10]: 240 nM
- inhibition [11]: inactive

SMILES: COc1cccc2c1C(=O)c1c(O)c3c(c(O)c1C2=O)C[C@@](O)(C(=O)CO)C[C@@H]3O[C@H]1C[C@H](N)[C@H](O)[C@H](C)O1 [DOXORUBICIN HYDROCHLORIDE]
- GI50 [6]: 60 nM
- TGI [6]: 200 nM
- CC50 [6]: 590 nM
- GI50 [9]: 90 nM
- TGI [9]: 180 nM
- GI50 [10]: 150 nM
- TGI [10]: 180 nM

SMILES: C/C=C(\C)C(O)C(C)/C=C(C)/C=C/CC(C)/C=C/c1oc(OC)c(CC)c(=O)c1C (configuration not stated)
- Activity [1]: inactive
- Activity [4]: inactive
- inhibition [5]: inactive
- inhibition [12]: Active
- GI50 [6]: 18600 nM
- TGI [6]: > 22000 nM
- CC50 [6]: > 22000 nM
- GI50 [9]: > 22000 nM
- LC50 (concentration killing 50% of cells) [9]: > 22000 nM
- TGI [9]: > 22000 nM
- GI50 [10]: 21500 nM
- LC50 [10]: > 22000 nM
- TGI [10]: > 22000 nM
- inhibition [11]: inactive
